Reference: ChEMBL document CHEMBL1141222, “Antitrypanosomal, antileishmanial, and antimalarial activities of quaternary arylalkylammonium 2-amino-4-chlorophenyl phenyl sulfides, a new class of trypanothione reductase inhibitor, and of N-acyl derivatives of 2-amino-4-chlorophenyl phenyl sulfide” (J Med Chem, 2005)
pIC50, pKi: −log10 of the molar value. Converted amounts (≈) assume the structure as drawn.

Columns and labels:
Leishmania donovani = assay: Antileishmanial activity against Leishmania donovani HU3; type: functional, organism-based
Method in brief: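 Peritoneal exudate macrophages from CD1 mice (harvested 24 h after starch induction) held 24 h in RPMI1640 + 10% HIFCS, 37 °C, 5% CO2, then infected with hamster-spleen HU3 amastigotes at 5:1. After 24 h, drug exposure for 5 days (overlay replaced day 3), top 30 µg/mL, quadruplicate. Giemsa-stained slides scored microscopically; IC50 by curve fit. Pentostam positive control.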

Trypanothione reductase [1] = biological target: T1, Trypanothione reductase (Trypanosoma cruzi, UniProt P28593); assay: Linear competitive inhibition of trypanothione reductase from Trypanosoma cruzi using TSST substrate
KB = assay: Cytotoxicity in KB cells; type: functional, cell-based; conditions: Homo sapiens
[2] = system: Trypanosoma brucei rhodesiense; assay: Antitrypanosomal activity against Trypanosoma brucei rhodesiense STIB900; type: functional, organism-based
Method in brief: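 STIB900 bloodstream trypomastigotes in HMI-18 + 15% HIFCS, seeded at 2 × 10⁵/mL onto drug dilutions (top 30 µg/mL), 72 h at 37 °C, 5% CO2; pentamidine reference.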

Trypanothione reductase [3] = biological target: T1, Trypanothione reductase; assay: (§1) Mixed inhibition of trypanothione reductase from Trypanosoma cruzi using TSST substrate
Method in brief: (§2)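 E. coli JM109-expressed T. cruzi TR (3 µg/mL), 25 °C, 0.02 M HEPES pH 7.25 containing 0.15 M KCl, 1 mM EDTA and 0.1 mM NADPH. TSST as variable substrate at 30-240 µM against a series of inhibitor concentrations. Absorbance read at 340 nm. Ki and Ki′ obtained from Dixon, Lineweaver-Burk and Cornish-Bowden plots fitted to a mixed inhibition model.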

[4] = biological target: Trypanothione reductase (Trypanosoma cruzi) (UniProt P28593); assay: as §1; method in brief: as §2
Trypanosoma cruzi = assay: Antitrypanosomal activity against Trypanosoma cruzi Tulahuan; type: functional, organism-based
Plasmodium falciparum = assay: Antimalarial activity against Plasmodium falciparum 3D7; type: functional, organism-based
Method in brief: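 Asynchronous 3D7 cultures (65-75% rings) in RPMI 1640, 5% hematocrit, 0.5% parasitemia, 37 °C, 5% CO2; top final drug concentration 30. After 24 h, [3H]-hypoxanthine ([…]) added, then 48 h more. Plates freeze/thawed and harvested; uptake by scintillation counting; IC50 by curve fit.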

Trypanothione reductase [5] = biological target: T1, Trypanothione reductase; assay: Linear competitive inhibition of trypanothione reductase from Trypanosoma cruzi using (ZCG.dmapa)2 substrate
Trypanothione reductase [6] = biological target: T1, Trypanothione reductase; assay: Inhibitory activity against trypanothione reductase from Trypanosoma cruzi using 0.12 mM TSST substrate
Method in brief: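 Recombinant T. cruzi TR overexpressed in E. coli JM109, homogeneous by SDS-PAGE. I50 read by interpolation from velocity vs inhibitor concentration, fitted to the linear competitive equation by nonlinear regression.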

[7] = biological target: T2, Glutathione reductase, mitochondrial (Homo sapiens, UniProt P00390); assay: Inhibitory activity against human glutathione reductase at 0.5 mM
T2 sequence (P00390 whole entry): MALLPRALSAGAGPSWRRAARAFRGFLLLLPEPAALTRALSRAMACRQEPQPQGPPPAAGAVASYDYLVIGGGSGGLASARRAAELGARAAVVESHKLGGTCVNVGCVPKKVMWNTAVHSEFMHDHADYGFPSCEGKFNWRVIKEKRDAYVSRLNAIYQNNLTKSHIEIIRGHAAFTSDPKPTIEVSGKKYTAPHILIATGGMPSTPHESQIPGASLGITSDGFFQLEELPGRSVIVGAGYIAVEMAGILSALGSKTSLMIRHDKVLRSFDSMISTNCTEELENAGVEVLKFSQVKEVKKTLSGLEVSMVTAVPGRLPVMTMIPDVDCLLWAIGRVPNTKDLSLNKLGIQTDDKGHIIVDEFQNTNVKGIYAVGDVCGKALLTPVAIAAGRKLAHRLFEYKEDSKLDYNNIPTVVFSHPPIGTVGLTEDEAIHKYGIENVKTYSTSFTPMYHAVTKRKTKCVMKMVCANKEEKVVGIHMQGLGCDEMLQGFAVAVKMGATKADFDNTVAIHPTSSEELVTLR

Sequence of Trypanothione reductase (Trypanosoma cruzi) (P28593 whole entry, looked up): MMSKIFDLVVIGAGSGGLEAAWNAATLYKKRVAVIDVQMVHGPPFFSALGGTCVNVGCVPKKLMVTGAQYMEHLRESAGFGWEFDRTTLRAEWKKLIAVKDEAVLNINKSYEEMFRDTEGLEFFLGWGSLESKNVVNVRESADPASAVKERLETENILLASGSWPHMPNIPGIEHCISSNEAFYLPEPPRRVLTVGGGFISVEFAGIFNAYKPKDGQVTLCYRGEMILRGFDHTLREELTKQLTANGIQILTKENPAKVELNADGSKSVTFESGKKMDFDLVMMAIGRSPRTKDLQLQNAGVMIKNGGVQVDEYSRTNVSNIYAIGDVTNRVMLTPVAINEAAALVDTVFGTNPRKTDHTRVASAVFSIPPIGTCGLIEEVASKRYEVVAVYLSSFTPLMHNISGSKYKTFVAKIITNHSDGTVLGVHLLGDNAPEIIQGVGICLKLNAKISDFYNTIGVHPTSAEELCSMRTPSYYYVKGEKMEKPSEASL
T1 sequence (P28593 whole entry): as the sequence (P28593 whole entry, looked up) above

**Q.** C[N+](C)(CCCN1c2ccccc2Sc2ccc(Cl)cc21)c1ccc(Cl)c(Cl)c1 was tested. Which IC50 (Leishmania donovani) did it give?
**A.** 4 µg/mL

**Q.** And the pKi (Trypanothione reductase [1])?
**A.** 6.74

**Q.** What about the IC50 (KB) of the same molecule?
**A.** 3.5 µg/mL

**Q.** What about the IC50 [2] of the same molecule?
**A.** 0.02 µg/mL

**Q.** What about the pKi (Trypanothione reductase [3]) of the same molecule?
**A.** 6.36

**Q.** And the Ki' [4]?
**A.** 3.5 µM

**Q.** What about the IC50 (Trypanosoma cruzi) of the same molecule?
**A.** < 1.1 µg/mL

**Q.** And the IC50 (Plasmodium falciparum)?
**A.** 0.47 µg/mL

**Q.** How did the IC50 (Leishmania donovani) turn out when Nc1cc(Cl)ccc1Sc1ccccc1 was run?
**A.** > 30 µg/mL

**Q.** And the IC50 (KB)?
**A.** 47.9 µg/mL (≈ 203 µM)

**Q.** What about the IC50 [2] of the same molecule?
**A.** 4.4 µg/mL (≈ 18.7 µM)

**Q.** And the pKi (Trypanothione reductase [3])?
**A.** 3.82

**Q.** And the Ki' [4]?
**A.** 860 µM

**Q.** What about the IC50 (Trypanosoma cruzi) of the same molecule?
**A.** 6.7 µg/mL (≈ 28.4 µM)

**Q.** What about the IC50 (Plasmodium falciparum) of the same molecule?
**A.** 11.3 µg/mL (≈ 47.9 µM)

**Q.** Which IC50 (Leishmania donovani) does the source give for CC(C)(C)c1ccc([N+](C)(C)CCCNc2cc(Cl)ccc2Sc2ccccc2)cc1 here?
**A.** 3.9 µg/mL

**Q.** What about the pKi (Trypanothione reductase [1]) of the same molecule?
**A.** 5.57

**Q.** And the IC50 (KB)?
**A.** 2.14 µg/mL

**Q.** What about the IC50 [2] of the same molecule?
**A.** 0.01 µg/mL

**Q.** And the pKi (Trypanothione reductase [5])?
**A.** 5.19

**Q.** What about the IC50 (Trypanosoma cruzi) of the same molecule?
**A.** < 1.1 µg/mL

**Q.** And the IC50 (Plasmodium falciparum)?
**A.** 0.6 µg/mL

**Q.** With C[N+](C)(CCCNc1cc(Cl)ccc1Sc1ccccc1)c1ccc(OCc2ccccc2)cc1 as the molecule, how does the pKi (Trypanothione reductase [5]) read?
**A.** 5.18

**Q.** Which IC50 (Leishmania donovani) does the source give for CCC(=O)Nc1cc(Cl)ccc1Sc1ccccc1 here?
**A.** > 30 µg/mL

**Q.** And the IC50 (KB)?
**A.** 93.1 µg/mL (≈ 319 µM)

**Q.** What about the IC50 [2] of the same molecule?
**A.** 11.3 µg/mL (≈ 38.7 µM)

**Q.** And the pIC50 (Trypanothione reductase [3])?
**A.** 4.50

**Q.** What about the pKi (Trypanothione reductase [3]) of the same molecule?
**A.** 4.70

**Q.** What about the Ki' [4] of the same molecule?
**A.** 29.3 µM

**Q.** What about the IC50 (Trypanosoma cruzi) of the same molecule?
**A.** 18.3 µg/mL (≈ 62.7 µM)

**Q.** What about the IC50 (Plasmodium falciparum) of the same molecule?
**A.** > 30 µg/mL

**Q.** How did the IC50 (Leishmania donovani) turn out when CC(C)(C)c1ccc([N+](C)(C)CCCN)cc1 was run?
**A.** > 30 µg/mL

**Q.** What about the IC50 (KB) of the same molecule?
**A.** > 300 µg/mL

**Q.** And the IC50 [2]?
**A.** > 30 µg/mL

**Q.** What about the pIC50 (Trypanothione reductase [6]) of the same molecule?
**A.** 6.22

**Q.** And the pKi (Trypanothione reductase [3])?
**A.** 6.82

**Q.** What about the IC50 (Trypanosoma cruzi) of the same molecule?
**A.** > 30 µg/mL

**Q.** And the IC50 (Plasmodium falciparum)?
**A.** > 30 µg/mL

**Q.** Which results are given for O=[N+]([O-])c1cc(Cl)ccc1Sc1ccccc1?
**A.** IC50 (Leishmania donovani): > 30 µg/mL; IC50 (KB): 43.1 µg/mL (≈ 162 µM); IC50 [2]: 11.5 µg/mL (≈ 43.3 µM); IC50 (Trypanosoma cruzi): 11.3 µg/mL (≈ 42.5 µM); IC50 (Plasmodium falciparum): 15.6 µg/mL (≈ 58.7 µM)

**Q.** What does the source list for O=C(Nc1cc(Cl)ccc1Sc1ccccc1)c1ccc([N+](=O)[O-])cc1?
**A.** IC50 (Leishmania donovani): > 30 µg/mL; IC50 (KB): 223 µg/mL (≈ 579 µM); IC50 [2]: > 30 µg/mL; pIC50 (Trypanothione reductase [3]): 4.35; pKi (Trypanothione reductase [3]): 4.37; Ki' [4]: 12.9 µM; IC50 (Trypanosoma cruzi): > 30 µg/mL; IC50 (Plasmodium falciparum): > 30 µg/mL

**Q.** O=C(Nc1cc(Cl)ccc1Sc1ccccc1)c1ccccc1 was tested. Which IC50 (Leishmania donovani) did it give?
**A.** > 30 µg/mL

**Q.** And the IC50 (KB)?
**A.** 9 µg/mL (≈ 26.5 µM)

**Q.** And the IC50 [2]?
**A.** 8.7 µg/mL (≈ 25.6 µM)

**Q.** What about the pIC50 (Trypanothione reductase [3]) of the same molecule?
**A.** 4.30

**Q.** What about the pKi (Trypanothione reductase [3]) of the same molecule?
**A.** 4.61

**Q.** What about the Ki' [4] of the same molecule?
**A.** 37.7 µM

**Q.** What about the IC50 (Trypanosoma cruzi) of the same molecule?
**A.** 19.8 µg/mL (≈ 58.3 µM)

**Q.** What about the IC50 (Plasmodium falciparum) of the same molecule?
**A.** > 30 µg/mL

**Q.** With C[N+](C)(CCCNc1cc(Cl)ccc1Sc1ccccc1)C(c1ccccc1)c1ccccc1 as the molecule, how does the pKi (Trypanothione reductase [5]) read?
**A.** 5.28

**Q.** What does the source list for O=C(Cc1ccccc1)Nc1cc(Cl)ccc1Sc1ccccc1?
**A.** IC50 (Leishmania donovani): > 30 µg/mL; IC50 (KB): > 300 µg/mL; IC50 [2]: 7.4 µg/mL (≈ 20.9 µM); pIC50 (Trypanothione reductase [3]): 4.43; pKi (Trypanothione reductase [3]): 4.61; Ki' [4]: 35.9 µM; IC50 (Trypanosoma cruzi): > 30 µg/mL; IC50 (Plasmodium falciparum): 30 µg/mL (≈ 84.8 µM)

**Q.** How did the pKi (Trypanothione reductase [5]) turn out when C[N+](C)(CCCNc1cc(Cl)ccc1Sc1ccccc1)c1ccccc1 was run?
**A.** 4.85

**Q.** C[N+](C)(CCCNc1cc(Cl)ccc1Sc1ccccc1)c1ccc(Cl)c(Cl)c1 was tested. Which Ki [7] did it give?
**A.** Not Active

**Q.** And the pKi (Trypanothione reductase [5])?
**A.** 5.77

**Q.** What does the source list for CC(C)(C)c1ccc([N+](C)(C)CCCN2c3ccccc3Sc3ccc(Cl)cc32)cc1?
**A.** IC50 (Leishmania donovani): 3.8 µg/mL; pKi (Trypanothione reductase [1]): 6.24; IC50 (KB): 2.88 µg/mL; IC50 [2]: 0.02 µg/mL; pKi (Trypanothione reductase [5]): 4.18; IC50 (Trypanosoma cruzi): < 1.1 µg/mL; IC50 (Plasmodium falciparum): 0.13 µg/mL

**Q.** CCCC(=O)Nc1cc(Cl)ccc1Sc1ccccc1 was tested. Which IC50 (Leishmania donovani) did it give?
**A.** > 30 µg/mL

**Q.** And the IC50 (KB)?
**A.** > 300 µg/mL

**Q.** What about the IC50 [2] of the same molecule?
**A.** 14.2 µg/mL (≈ 46.4 µM)

**Q.** What about the pIC50 (Trypanothione reductase [3]) of the same molecule?
**A.** 4.52

**Q.** What about the pKi (Trypanothione reductase [3]) of the same molecule?
**A.** 4.95

**Q.** And the Ki' [4]?
**A.** 42.6 µM

**Q.** And the IC50 (Trypanosoma cruzi)?
**A.** 9.4 µg/mL (≈ 30.7 µM)

**Q.** What about the IC50 (Plasmodium falciparum) of the same molecule?
**A.** 19.1 µg/mL (≈ 62.5 µM)
